# Screening results as filed in PubChem BioAssay.
# LANA DNA inh – KSHV C-LANA DNA binding inhibition | 340,000 tested, 0.078% active | AID 504423 | inhibition, % at 9 µM | MBP-C-LANA/FAM-LBS DNA binding, fluorescence polarization;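 active means highest replicate inhibition at or above 60% at 9 µM, even if other replicates fall short; inactive means all replicates below 60% inhibition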;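 further: 0% = neutral control wells and 100% = 4 µM acridine orange control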
# CaV13 ICDI inh – Disruptors of the CACNA1D IQ motif to Ca2+-dependent inactivation inhibitor domain association, primary screening, Förster resonance energy transfer in intact living …; HEK cells, CFP/YFP FRET ICDI-IQ, plate reader, 10 min; percent FRET-ratio fall versus neutral wells; inhibition, % at 12.3 µM; 340,000 tested, 0.098% active; AID 743397;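 active means mean replicate inhibition of at least 30% and at least 1% of replicates passing that level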;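 further: 0% = median of the neutral control wells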
# LANA-H2A inh – blocks KSHV LANA binding to histone H2A/H2B; 320,000 tested, 0.6% active; Q9QR71; cell-free LANA-H2A/H2B peptide, fluorescence polarization; inhibition, % (test concentration not listed); in the data active means inhibition mostly above about 10%, no sharp cut-off; inactive means mostly below about 6.7%
# Target sequence (Q9QR71 whole entry, looked up): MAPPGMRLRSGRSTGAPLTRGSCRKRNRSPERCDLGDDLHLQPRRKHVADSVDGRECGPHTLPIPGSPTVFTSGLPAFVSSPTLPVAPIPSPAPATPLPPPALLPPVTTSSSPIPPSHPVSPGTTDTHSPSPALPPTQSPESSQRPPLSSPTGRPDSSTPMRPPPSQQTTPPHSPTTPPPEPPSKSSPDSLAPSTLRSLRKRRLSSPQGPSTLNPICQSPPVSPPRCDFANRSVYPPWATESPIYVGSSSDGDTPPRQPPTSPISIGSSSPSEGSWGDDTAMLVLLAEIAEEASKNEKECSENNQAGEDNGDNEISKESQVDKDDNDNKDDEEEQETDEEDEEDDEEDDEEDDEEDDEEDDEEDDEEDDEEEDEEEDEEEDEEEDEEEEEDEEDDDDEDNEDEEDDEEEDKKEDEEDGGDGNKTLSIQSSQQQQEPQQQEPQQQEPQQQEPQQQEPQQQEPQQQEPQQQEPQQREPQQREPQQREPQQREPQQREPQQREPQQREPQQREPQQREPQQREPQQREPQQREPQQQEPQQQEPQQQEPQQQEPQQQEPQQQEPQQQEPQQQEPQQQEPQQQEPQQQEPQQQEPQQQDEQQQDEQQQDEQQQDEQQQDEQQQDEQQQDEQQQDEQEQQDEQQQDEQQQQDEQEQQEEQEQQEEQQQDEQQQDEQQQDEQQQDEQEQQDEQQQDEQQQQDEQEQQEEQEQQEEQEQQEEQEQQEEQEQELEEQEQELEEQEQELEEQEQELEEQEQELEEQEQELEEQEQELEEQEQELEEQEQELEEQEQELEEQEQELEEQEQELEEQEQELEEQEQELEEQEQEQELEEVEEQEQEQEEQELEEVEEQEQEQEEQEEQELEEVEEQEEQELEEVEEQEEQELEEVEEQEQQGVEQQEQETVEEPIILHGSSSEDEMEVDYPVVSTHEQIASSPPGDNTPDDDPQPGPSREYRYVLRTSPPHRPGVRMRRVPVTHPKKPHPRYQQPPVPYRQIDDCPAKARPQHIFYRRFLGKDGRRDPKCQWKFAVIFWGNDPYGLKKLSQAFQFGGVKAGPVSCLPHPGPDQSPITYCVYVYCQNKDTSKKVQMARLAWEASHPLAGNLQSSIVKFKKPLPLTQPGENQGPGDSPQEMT
# Keap1 Nrf2 FP – inhibitors of human Keap1-Nrf2 protein-protein interaction. Q14145. Keap1 Kelch-Nrf2 peptide fluorescence polarization, 1536-well. inhibition, % at 9.4 µM. 340,000 tested, 0.15% active. AID 504523; in the data active means inhibition above about 12%;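 further: human Keap1 Kelch domain with fluorescein labeled Nrf2 9mer peptide probe; 0% = neutral control wells and 100% = peptide positive control; higher means more block of Keap1 binding to Nrf2 peptide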
# CAL PDZ FP-1 – inhibitors of human CAL PDZ peptide binding | Q9HD26 | 300,000 tested, 0.92% active | inhibition, % at 24.9 µM | purified CAL PDZ, TMR-peptide fluorescence polarization, 1 h;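 active means mean inhibition of at least 30% with at least half of replicates also reaching 30%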;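 further: 0% = DMSO neutral control and 100% = excess unlabeled competitor peptide PRC23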
# CAL PDZ FP-2 – blocks peptide binding to human CAL PDZ domain | Q9HD26 | purified CAL PDZ, TMR-peptide fluorescence polarization, 1 h | inhibition, % at 20 µM | 330,000 tested, 0.02% active | AID 504414;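 active means highest replicate inhibition of at least 40%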;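 further: plate controls were DMSO neutral control wells for no effect and unlabeled competitor peptide control wells for full effect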
#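 System: purified tagged CAL PDZ domain construct (CerCALP). Schedule: 1 h incubation at room temperature before polarization reading. Medium: 25 mM sodium phosphate pH 7.4, 150 mM NaCl, TCEP, IgG, Thesit. Read-out: percent inhibition from loss of millipolarization. Measured by: FP readout, S and P plane fluorescence. Probe or stimulus: fluorescent TMR peptide probe.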
# Active calls of the source: *; nt = not tested or not shown; + = active, no number; ! = a repeat was not active. Hits are enriched below; roughly 1.5% of the tested compounds scored in any of these assays.
SMILES,LANA DNA inh,CaV13 ICDI inh,LANA-H2A inh,Keap1 Nrf2 FP,CAL PDZ FP-1,CAL PDZ FP-2
O=c1cc(CN2CCN(S(=O)(=O)c3ccccc3)CC2)nc2sccn12,1,-2,-3,1,-2,0
Cn1c(Cc2ccccc2)n[nH]c1=S,0,-3,-2,3,0,-1
CCOc1c(C)cnc2c1c(=O)n(Cc1ccc(Cl)cc1)c(=O)n2C,0,-3,17*,-6,-1,-2
CCCCNC(=O)c1ccc(SCC(=O)N(CC)CC)c([N+](=O)[O-])c1,0,-14,79*,-6,-2,-2
CC(=O)NCCCCCC(=O)O,nt,-6,nt,nt,nt,nt
CCN(CC)C(=O)CSc1ccc(C(F)(F)F)cc1[N+](=O)[O-],-1,-4,-1,-5,-6,-2
CCCN(CC(=O)Nc1cc(C)on1)CC(=O)Nc1ccc(F)c(F)c1F,-1,-6,-1,3,49*,0
CCn1c(NC(=O)c2ccc(C)cc2)c2ccccc2nc1=O,1,0,0,-1,-1,-1
CC1OC(OCC2OC(Oc3c(-c4ccc(O)cc4)oc4cc(O)cc(O)c4c3=O)C(O)C(O)C2O)C(O)C(O)C1O (centres undefined),9,nt,+,5,-3,-1
Cc1csc(SC(C)C(=O)NCc2ccc3c(c2)OCO3)n1 (centres undefined),-1,-3,-1,-3,64*,10
COC(=O)c1cc2c(c3c4ccccc4n(S(=O)(=O)c4ccccc4)c13)C(=O)N(Cc1ccco1)C2,nt,-4,nt,nt,nt,nt
CCCc1ccc(-c2cc(NC(=O)Cc3c(C)[nH]c4ccccc34)ccc2Nc2cccnc2)cc1,nt,-1,nt,nt,nt,nt
CC(C)NC(=O)NS(=O)(=O)c1cnccc1NC1CC2CCC1C2 (centres undefined),2,0,4,4,69*,0
CCn1c(SCC(=O)Nc2cc(C)on2)nnc1-c1ccc(C)cc1,0,-3,7,3,-8,-2
COc1cc(-c2noc(C)c2C(=O)NCc2ccc3c(c2)OCO3)cc(OC)c1OC,1,-10,-1,-2,-3,-1
COc1cc(/C=C/C(=O)OC(C)C(=O)Nc2c(C)n(C)n(-c3ccccc3)c2=O)ccc1O (centres undefined),-3,-6,119*,-5,0,-1
CCC(c1nnnn1C1CCCC1)N1CCC(C(N)=O)CC1 (centres undefined),-3,-4,49*,-6,4,0
Nc1[nH]c(C(=O)c2ccccc2)c(-c2ccc3ccccc3c2)c1C(=O)NCc1ccc(F)cc1,nt,-16,nt,nt,nt,nt
O=C(NCC1(N2CCCCC2)CCCCC1)c1cccc(S(=O)(=O)Nc2ccc(F)cc2)c1,0,-6,23*,-6,nt,0
CC(C(=O)Nc1ccc(S(=O)(=O)N2CCCCC2)cc1)N1CCN(c2ccccn2)CC1 (centres undefined),nt,nt,138*,nt,nt,nt
CCCCc1c(-c2ccccc2OC)ncn1Cc1ccc(OC)cc1,nt,-5,nt,nt,nt,nt
O=C(NCc1cc(Cl)cc(Cl)c1)c1ccc2nc([C@@H]3O[C@H](CO)[C@@H](O)[C@H]3O)[nH]c2c1,nt,-5,nt,nt,nt,nt
COc1cccc(/C=C2\SC(=S)N(C(C)C(=O)NC3C=CS(=O)(=O)C3)C2=O)c1 (centres undefined),1,-7,28*,0,-1,-2
O=C(C[n+]1cccc(Br)c1)c1ccc(-c2ccccc2)cc1,-3,-4,0,0,-1,-1
COC(=O)C[C@@H]1C=C[C@H](NC(=O)c2cnccn2)[C@@H](CO)O1,nt,-6,nt,nt,nt,nt
SMILES,LANA DNA inh,CaV13 ICDI inh,LANA-H2A inh,Keap1 Nrf2 FP,CAL PDZ FP-1,CAL PDZ FP-2
COc1ccc(S(=O)(=O)N2CCCCCC2)cc1C(=O)OC(C)C(N)=O (centres undefined),2,-5,9,3,+,0
O=C(O)C1CC=CCC1C(=O)NCCCCc1ccccc1 (centres undefined),0,3,4,-5,82*,-1
Cc1noc(C)c1COc1cccc(C(=O)OC(C)C#N)c1 (centres undefined),1,-5,3,-3,73*,-1
COc1cc2c(cc1OC)C(c1cccc(C)c1)CC(=O)N2 (centres undefined),-1,-5,47*,-4,-1,-1
CCN(CC)c1ccc(SS(=O)(=O)O)cc1,-1,0,35*!,-5,-1,0
CCCCn1c(=O)[nH]c2nc3cc(NC(C)=O)ccc3nc2c1=O,4,-51,0,-5,nt,0
N=c1c(S(=O)(=O)c2ccccc2)cc2c(=O)n3ccccc3nc2n1Cc1cccnc1,8,2,-2,2,-1,-3
COc1ccc(-c2cc(C(=O)NCc3ccco3)c3ccccc3n2)cc1OC,0,-5,-2,0,69*,-1
CCCNC(=O)Nc1cc(OC)c(OC)cc1Cc1nccc2cc(OC)c(OC)cc12,1,-4,-3,-1,-4,-2
COC(=O)N1Cc2ccnnc2CC1c1ccccc1-c1ccc(OC)cc1 (centres undefined),nt,-8,nt,nt,nt,nt
O=C(COC(=O)CNC(=O)c1ccccc1Cl)NC1CCCC1,-1,-5,2,1,-2,0
O=C(CSc1nc2ccccc2[nH]1)NCc1ccco1,-1,-6,0,-5,-1,-3
c1ccc(-c2noc(CC3CCCCC3)n2)cc1,0,6,3,-7,40*,-1
CN(C)CCCNC(=S)N(CCCN(C)C)Cc1cc2cc3c(cc2[nH]c1=O)OCO3,-3,-3,20*,-2,-5,-1
O=C(Nc1ccc2c(c1)OCCO2)C1CC(c2ccccc2Cl)=NO1 (centres undefined),1,-12,9.2*,-2,-3,nt
FC(F)(F)c1ccccc1CN1CCCc2nc(-c3ccc(Br)cc3)ccc21,nt,-4,nt,nt,nt,nt
COc1ccc(-n2nc(C(=O)NCC(=O)O)c3ccccc3c2=O)cc1,0,-1,3,-4,1,0
COc1cc2[nH]c(=S)n(Cc3ccc(C)cc3)c(=O)c2cc1OC,1,-6,-3,4,40*,8
N#Cc1c(N)c(C#N)c(-c2ccc3c(c2)OCO3)c2c1CCCC2,0,-8,5,-1,-1,nt
Cc1cc(NC(=O)CN2CCCC2c2nc3ccccc3s2)no1 (centres undefined),-1,-4,15*,-8,-9,nt
